Experimental data of several laboratories.
JAK2 JH1: Tyrosine-protein kinase JAK2, JH1 (JAK2, Homo sapiens, UniProt O60674)
JAK2: Tyrosine-protein kinase JAK2 (JAK2, Homo sapiens, UniProt O60674)

COc1cc2ncnc(Nc3ccc(Oc4ccccc4)cc3C)c2cc1OC  inhibition (Tyrosine-protein kinase JAK2, JH1 (JAK2, Homo sapiens, UniProt O60674, V617F); enzyme activity, inhibitor; 1 µM): -11%
COCCOc1nc(-c2ccc(Cl)nc2)nc2c1CN(C(=O)c1ncn3ccccc13)CC2  remaining binding (JAK2 JH1; cell-free assay, competition with immobilised ligand; 0.1 µM): 100%
Cc1ccc(Nc2nccc(N(C)c3ccc4c(C)n(C)nc4c3)n2)cc1S(N)(=O)=O  inhibition (JAK2; enzyme activity, inhibitor; 0.3 µM): 12%
C[C@H](NC(=O)c1cnc2n1[C@](C)(Cc1ccc(C#N)cc1)C(=O)N2c1cc(Cl)c(F)c(Cl)c1)C(=O)NC1(c2ccccn2)CC1  remaining binding (JAK2 JH1; cell-free assay, competition with immobilised ligand; 1 µM): 100%
COc1cc2ncnc(Nc3ccc(Oc4ccccc4)c(C)c3C)c2cc1OC  inhibition (JAK2; enzyme activity, inhibitor; 1 µM): 3%
C[C@@H]1CCN(c2nccc(-c3cnn4ncccc34)n2)C1  remaining signal (JAK2 JH1; cell-free assay; 1 µM): 90%
FC(F)(F)Oc1cccc(-c2cnc3ccc(-c4ccncc4)nn23)c1  activity vs control (JAK2; enzyme activity, inhibitor, radiometric; 5 µM): 72%
CC(C)c1ccc(NC(=O)c2cccs2)c(-c2nc3ccccc3[nH]c2=O)c1  activity vs control (JAK2; enzyme activity, inhibitor; 1 µM): 123%
O=C(NCCCNc1nc(Nc2cccc(NC(=O)N3CCCC3)c2)ncc1Br)C1CCC1  remaining activity (JAK2; enzyme activity, inhibitor, radiometric; 1 µM): 10%
Nc1ncnc2occ(-c3ccc(NC(=O)Nc4cc(C(F)(F)F)ccc4F)cc3)c12  remaining signal (JAK2 JH1; cell-free assay, inhibitor; 20 µM): 2%
Cc1nn(CC(F)(F)F)cc1Nc1nccc(NCCc2cnc[nH]2)n1  remaining activity (JAK2; enzyme activity, inhibitor, radiometric; 1 µM): 89%
CCOC(=O)c1cc2cc(-c3cc(C(=O)NCc4ccc(C(=O)O)cc4)nn3C)ccc2[nH]1  remaining binding (JAK2 JH1; cell-free assay, competition with immobilised ligand; 0.1 µM): 95%
O=C(NCCCNc1nc(Nc2cccc(NC(=O)N3CCCC3)c2)ncc1C1CC1)C1CCC1  remaining activity (JAK2; enzyme activity, inhibitor, radiometric; 1 µM): 68%
CNC(=O)c1ccc(Nc2ncc(C(F)(F)F)c(NCc3nccnc3N(C)S(C)(=O)=O)n2)cc1  remaining binding (JAK2; binding, competition with immobilised ligand; 1 µM): 4.8%
Cc1sc(C(=O)NC2COC2)cc1-n1cc(NC(=O)Nc2c(F)cccc2Cl)cn1  remaining activity (JAK2; enzyme activity, inhibitor; 10 µM): 95%
Cc1nc(N2CC[C@@H](O)C2)ncc1-c1cc(C(F)(F)F)cc2[nH]ncc12  remaining binding (JAK2 JH1; binding, competition with immobilised ligand; 1 µM): 61%
N#CCCc1ccc2c(c1)-c1[nH]c3ccc([N+](=O)[O-])cc3c1CC(=O)N2  remaining signal (JAK2; cell-free assay; 0.5 µM): 93%
CN(C(=O)c1ccccc1)c1cc(N(C)c2ccc3c(c2)CCc2ccc(C(=O)NCCN4CCOCC4)cc2C3=O)ccc1F  remaining binding (JAK2 JH1; cell-free assay, competition with immobilised ligand; 1 µM): 100%
CNC(=O)c1cc(Oc2ccc(NC(=O)Nc3ccc(Cl)c(C(F)(F)F)c3)cc2)ccn1  remaining signal (JAK2; cell-free assay; 0.5 µM): 98.2%
